Here are results for four compounds from article PMC7439261 (ACS Omega, 2020).

Data set [1] relates to H. pylori ATCC 43504 biofilm formation. The data set can be described thus: Biofilm formation inhibitory assay. The format is cell-based, Helicobacter pylori. The note with it: 48 h.
The test system of data set [2] is test strains of H. pylori. Briefly: Broth dilution bioassay MIC/MBC, text summary over test strains. The note with it: Helicobacter pylori. The format is cell-based. (Broth dilution looks for growth in wells or tubes with falling amounts of substance.)
Data set [3] in a line: Sulforhodamine cytotoxicity assay, MCF7. The format is cell-based. The settings on record: human, MCF7 cells. In short, it runs like this: (§1)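 Cells were grown in EMEM with 10% FBS, 2 mM L-glutamine, 20 mM HEPES and antibiotics at 37 °C, 5% CO2. Passages were 4–20 for HeLa, MCF7 and Jurkat, and 2–5 for fibroblasts. Seeding per well for 24 h: HeLa 5×10^3, MCF7 and fibroblast 10^4, Jurkat 5×10^4. Test compound (0–200 mg/L, in DMSO) was added for 48 h. Cells were fixed with cold TCA, stained with 0.2% SRB, solubilised in 10 mM Tris and read at 492 nm. Camptothecin was the positive control. Triplicates, three independent experiments.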

Data set [4] can be described thus: Sulforhodamine cytotoxicity assay, Jurkat. The format is cell-based. The settings on record: human, Jurkat cells. In short, it runs like this:
as §1

The test system of another data set is H. pylori OX.63. The data set can be described thus: Broth dilution bioassay MIC/MBC, OX.63. The format is cell-based, Helicobacter pylori. The note with it: for MIC: H. pylori OX.63, broth dilution, 48 h; for MBC: OX.63, 72 h.
A further data set deals with H. pylori OX.64. Briefly: Broth dilution bioassay MIC/MBC, OX.64. The format is cell-based, Helicobacter pylori. The note with it: for MIC: H. pylori OX.64, broth dilution, 48 h; for MBC: OX.64, 72 h.
Data set [5] concerns H. pylori ATCC 43504. The data set can be described thus: Time-killing assay. The format is cell-based, Helicobacter pylori. In short, it runs like this: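 H. pylori ATCC 43504 in 10% NBS-supplemented Brucella broth in 96-well plates, by broth microdilution. Inoculum suspension 5×10^6 CFU/mL; DMSO final ≤2.5%. Test compound was used at concentrations from MIC to MBC, alongside an untreated control. Viability was counted by plate colony count at 0, 6, 12, 18, 24, 36 and 48 h.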

The next data set deals with H. pylori OX.83. Briefly: Broth dilution bioassay MIC/MBC, OX.83. The format is cell-based, Helicobacter pylori. The settings on record: for MIC: H. pylori OX.83, broth dilution, 48 h; for MBC: OX.83, 72 h.
The nature of data set [6]: Sulforhodamine cytotoxicity assay, HeLa. The class given is cell-based. The settings on record: human, HeLa cells. The gist of the method:
as §1

For a further data set, the system named is H. pylori OX.67. Briefly: Broth dilution bioassay MIC/MBC, OX.67. The format is cell-based, Helicobacter pylori. The settings on record: for MIC: H. pylori OX.67, broth dilution, 48 h; for MBC: OX.67, 72 h.
A short description of data set [7]: Sulforhodamine cytotoxicity assay, fibroblast. The format is cell-based. The note with it: human, fibroblast cells derived from human foreskins. The gist of the method:
as §1

For a further data set, the system named is H. pylori OX.22. The data set can be described thus: Broth dilution bioassay MIC/MBC, OX.22. The format is cell-based. The note with it: Helicobacter pylori; for MIC: OX.22, 48 h; for MBC: OX.22, 72 h.
A short description of data set [8]: Sulforhodamine cytotoxicity assay, text summary over four cell lines. The class given is cell-based. The note with it: human. In short, it runs like this:
as §1

In data set [9] the test system is H. pylori ATCC 43504. Briefly: Broth dilution bioassay MIC/MBC, ATCC 43504. The class given is cell-based. The settings on record: Helicobacter pylori; for MIC: ATCC43504, 48 h; for MBC: ATCC43504, 72 h.
The target of data set [10] is H. pylori ATCC 43504 urease (Helicobacter pylori, UniProt P69996). The data set can be described thus: Urease inhibition, salicylate-hypochlorite method. The class given is biochemical. The settings on record: for slope ± SE: slope of dose-response curve of percentage of urease inhibition. The gist of the method:
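Crude H. pylori ATCC 43504 urease, 0.25 μg (0.04 U), in EDTA–sodium phosphate buffer pH 7.3, was preincubated with test compound at 37 °C for 90 min at 50 rpm. Urea solution (10 mM, as added) was then incubated for 30 min. Ammonia was measured by the salicylate–nitroprusside/alkaline hypochlorite method at 625 nm. Thiourea was the reference inhibitor. IC50 is molar. Triplicates, three independent experiments.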

The subject of the next data set is H. pylori ATCC 51932. Briefly: Broth dilution bioassay MIC/MBC, ATCC 51932. The class given is cell-based. The note with it: Helicobacter pylori; for MIC: ATCC51932, 48 h; for MBC: ATCC51932, 72 h.
Data set [11] has as its system H. pylori ATCC 43504. Briefly: Effect on morphology. The format is cell-based, Helicobacter pylori.
[12] abbreviates: Helicobacter pylori, OX.63, 48 h.
Setting [13] is: Helicobacter pylori, OX.64, 48 h.
[14] abbreviates: Helicobacter pylori, OX.83, 48 h.
[15] abbreviates: Helicobacter pylori, OX.67, 48 h.

Values after ≈ are worked out from the molar mass of the structure shown. Values joined by “and” are separate entries in the source; they are usually repeats but may differ in a detail not shown here. Equal values may be shown once.

H. pylori ATCC 43504 urease, sequence (P69996 whole entry): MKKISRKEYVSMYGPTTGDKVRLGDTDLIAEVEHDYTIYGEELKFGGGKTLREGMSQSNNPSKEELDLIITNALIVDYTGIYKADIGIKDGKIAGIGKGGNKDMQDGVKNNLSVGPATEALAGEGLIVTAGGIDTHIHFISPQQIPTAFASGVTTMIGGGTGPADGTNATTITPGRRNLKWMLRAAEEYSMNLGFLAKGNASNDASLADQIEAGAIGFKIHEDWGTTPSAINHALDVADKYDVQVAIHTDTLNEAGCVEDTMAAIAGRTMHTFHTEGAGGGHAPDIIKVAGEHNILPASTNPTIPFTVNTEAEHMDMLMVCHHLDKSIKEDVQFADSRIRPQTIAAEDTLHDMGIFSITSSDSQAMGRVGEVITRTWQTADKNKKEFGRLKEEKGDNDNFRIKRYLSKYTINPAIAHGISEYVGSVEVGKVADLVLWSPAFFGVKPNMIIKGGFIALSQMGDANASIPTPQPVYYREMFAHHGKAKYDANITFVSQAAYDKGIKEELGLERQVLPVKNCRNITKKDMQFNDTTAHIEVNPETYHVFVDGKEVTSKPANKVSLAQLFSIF
H. pylori ATCC 43504 urease, sequence (P14916 whole entry partner): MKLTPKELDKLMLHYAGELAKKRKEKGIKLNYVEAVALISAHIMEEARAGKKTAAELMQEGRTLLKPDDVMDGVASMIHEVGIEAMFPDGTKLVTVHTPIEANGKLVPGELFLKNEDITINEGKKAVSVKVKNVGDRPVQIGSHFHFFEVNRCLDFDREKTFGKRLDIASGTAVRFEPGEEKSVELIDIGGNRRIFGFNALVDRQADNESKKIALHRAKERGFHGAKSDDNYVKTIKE

What is called MBC is the smallest concentration meeting the test's criterion for killing. The MIC is the smallest concentration in the dilution series that meets the test's criterion for growth inhibition. A high value points to a less susceptible organism. In general, CC50 refers to the concentration giving 50% cytotoxicity. A higher CC50 goes with lower toxicity to the cells. For orientation: IC50 means the concentration needed to halve the response being measured. On to `O=c1cc(-c2ccc(O)c(O)c2)oc2cc(O)cc(O)c12` [LUT, luteolin], for which, in [1] (at test concentrations (sub-MICs)), the antibiofilm activity result is reported as “did not show antibiofilm activity”. Further, the MBC (in [2]; in the data set with H. pylori OX.63 (Helicobacter pylori); in the data set on H. pylori OX.64 (Helicobacter pylori); against H. pylori OX.83 (Helicobacter pylori); against H. pylori OX.67 (Helicobacter pylori); in the data set with H. pylori OX.22) was 1250 µg/mL (≈ 4370 µM) throughout. Besides, the MBC against H. pylori ATCC 43504 [9] and against H. pylori ATCC 51932 was 1250 µg/mL (≈ 4370 µM) in each case. Besides, the MIC (in data set [2] (ATCC51932); against H. pylori OX.63 (setting [12]); in the data set on H. pylori OX.64 (setting [13]); against H. pylori OX.83 (setting [14]); against H. pylori OX.67 (setting [15]); against H. pylori OX.22) was 125 µg/mL (≈ 437 µM) throughout. Also, the minimum inhibitory concentration (MIC) with H. pylori ATCC 43504 [9] and against H. pylori ATCC 51932 was 125 µg/mL (≈ 437 µM) throughout. Also, the CC50 at 48 h in data set [3] is 8.64 µg/mL (≈ 30.2 µM); in data set [4], 5.12 µg/mL (≈ 17.9 µM); in data set [6] it was 8.36 µg/mL (≈ 29.2 µM); in [7] it was 49.8 µg/mL (≈ 174 µM); in data set [8], 5.12 to 49.8 µg/mL (≈ 17.9 to 174 µM). The compound also yielded a reduction of viability in the data set with H. pylori ATCC 43504 [5] (four times the MIC, 12 h) of about 3 log10. In data set [10], this compound registered an IC50 of 402 µM. In addition, in data set [10], the “slope ± SE” value came out at 2.16 ± 0.080. The “conversion to the coccoid form” value came to 14.7% in the data set on H. pylori ATCC 43504 [11] (500 mg/L) and 87.5% in the data set with H. pylori ATCC 43504 [11] (1000 mg/L).
`O=c1c(O)c(-c2cc(O)c(O)c(O)c2)oc2cc(O)cc(O)c12` [MCT, myricetin]: the “reduction of biofilm formation” value in data set [1] (1/2 × MIC (NRG 50 mg/L, MCT 75 mg/L)) stood at 39.5%. In addition, the MBC (in data set [2]; in the data set on H. pylori OX.63 (Helicobacter pylori); with H. pylori OX.64 (Helicobacter pylori); with H. pylori OX.83 (Helicobacter pylori); in the data set on H. pylori OX.67 (Helicobacter pylori); in the data set on H. pylori OX.22) was 1250 µg/mL (≈ 3930 µM) each time. The MBC in the data set with H. pylori ATCC 43504 [9] and in the data set on H. pylori ATCC 51932 was 1250 µg/mL (≈ 3930 µM) each time. The MIC (in data set [2] (ATCC51932); with H. pylori OX.63 (setting [12]); in the data set on H. pylori OX.64 (setting [13]); against H. pylori OX.83 (setting [14]); in the data set with H. pylori OX.67 (setting [15]); against H. pylori OX.22) was 150 µg/mL (≈ 471 µM) throughout. In addition, the MIC with H. pylori ATCC 43504 [9] and in the data set with H. pylori ATCC 51932 was 150 µg/mL (≈ 471 µM) in each case. The CC50 at 48 h in [3] was 31.7 µg/mL (≈ 99.6 µM); in [4], 7.61 µg/mL (≈ 23.9 µM); in data set [6], 36.8 µg/mL (≈ 116 µM); in [7] it was 76.1 µg/mL (≈ 239 µM); in data set [8] it was 7.61 to 76.1 µg/mL (≈ 23.9 to 239 µM). In addition, the reduction of viability in the data set on H. pylori ATCC 43504 [5] (at the MIC, 24 h) is about 2.7 log10; with H. pylori ATCC 43504 [5] (eight times the MIC, 36 h), about 4.2 log10. The midpoint of inhibition in data set [10], the IC50, lay at 63 µM. Further, the “concentration of complete inhibition of urease” value in data set [10] (Figure 5) is given as 0.402 mM. In addition, the “slope ± SE” value in data set [10] was 2.26 and 2.26 ± 0.070. Besides, the “conversion to the coccoid form” value in the data set with H. pylori ATCC 43504 [11] (500 mg/L) came out at 15%; with H. pylori ATCC 43504 [11] (1000 mg/L), 79%.
As for `CC1(C)S[C@@H]2[C@H](NC(=O)[C@H](N)c3ccc(O)cc3)C(=O)N2[C@H]1C(=O)O` [amoxicillin], the MIC in the data set on H. pylori OX.63 (setting [12]) was 0.063 µg/mL (≈ 0.172 µM); with H. pylori OX.64 (setting [13]), 0.031 µg/mL (≈ 0.0848 µM); with H. pylori OX.83 (setting [14]), 0.063 µg/mL (≈ 0.172 µM); against H. pylori OX.67 (setting [15]) it was 0.031 µg/mL (≈ 0.0848 µM); with H. pylori OX.22, 0.063 µg/mL (≈ 0.172 µM); against H. pylori ATCC 43504 [9] it was 0.031 µg/mL (≈ 0.0848 µM). The compound also came in with an MIC with H. pylori ATCC 51932 of 0.063 µg/mL (≈ 0.172 µM). Moreover, the MBC in the data set on H. pylori OX.63 (Helicobacter pylori) amounted to 0.25 µg/mL (≈ 0.684 µM); in the data set with H. pylori OX.64 (Helicobacter pylori) it was 0.125 µg/mL (≈ 0.342 µM); against H. pylori OX.83 (Helicobacter pylori), 0.25 µg/mL (≈ 0.684 µM); with H. pylori OX.67 (Helicobacter pylori) it was 0.125 µg/mL (≈ 0.342 µM); with H. pylori OX.22 it was 0.25 µg/mL (≈ 0.684 µM); against H. pylori ATCC 43504 [9], 0.063 µg/mL (≈ 0.172 µM). Also, the MBC in the data set with H. pylori ATCC 51932 stood at 0.125 µg/mL (≈ 0.342 µM).
Consider `CC[C@H]1OC(=O)[C@H](C)[C@@H](O[C@H]2C[C@@](C)(OC)[C@@H](O)[C@H](C)O2)[C@H](C)[C@@H](O[C@@H]2O[C@H](C)C[C@H](N(C)C)[C@H]2O)[C@](C)(O)C[C@@H](C)CN(C)[C@H](C)[C@@H](O)[C@]1(C)O` [azithromycin], for which the minimum inhibitory concentration (MIC) in data set [2] is 16 to 32 µg/mL (≈ 21.4 to 42.7 µM); with H. pylori OX.63, 32 µg/mL (≈ 42.7 µM); against H. pylori OX.63 (setting [12]), 32 to 64 µg/mL (≈ 42.7 to 85.4 µM); in the data set with H. pylori OX.64 it was 16 µg/mL (≈ 21.4 µM); in the data set with H. pylori OX.64 (setting [13]), 16 to 32 µg/mL (≈ 21.4 to 42.7 µM); with H. pylori OX.83, 32 µg/mL (≈ 42.7 µM). For the same compound, the minimum inhibitory concentration (MIC) against H. pylori OX.83 (setting [14]) turned out to be 64 µg/mL (≈ 85.4 µM); against H. pylori OX.67, 32 µg/mL (≈ 42.7 µM); against H. pylori OX.67 (setting [15]), 64 µg/mL (≈ 85.4 µM); with H. pylori OX.22 it was 0.5 µg/mL (≈ 0.668 µM); against H. pylori ATCC 43504 [9], 0.5 µg/mL (≈ 0.668 µM); in the data set with H. pylori ATCC 51932 it was 0.5 µg/mL (≈ 0.668 µM). The MBC is 128 µg/mL (≈ 171 µM) against H. pylori OX.63 (Helicobacter pylori); 128 µg/mL (≈ 171 µM) against H. pylori OX.64 (Helicobacter pylori); 128 µg/mL (≈ 171 µM) against H. pylori OX.83 (Helicobacter pylori); 128 µg/mL (≈ 171 µM) in the data set on H. pylori OX.67 (Helicobacter pylori); 1 µg/mL (≈ 1.34 µM) against H. pylori OX.22; 1 µg/mL (≈ 1.34 µM) with H. pylori ATCC 43504 [9]. Besides, in the data set with H. pylori ATCC 51932, the MBC was 1 µg/mL (≈ 1.34 µM).
